# Test results from PubChem BioAssay.
# Unmarked numbers belong to inactive results. Records with an inconclusive call do not appear. The source made the active and inactive calls.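 How the source made its calls, unless noted: active means viability increase at or above a cutoff of the median across tested compounds plus 3 SD (cut at about 8.5% in these data, passing the limit was not always enough); inconclusive means some gains above the cutoff, reason not given; inactive means the rest.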
# Assays:
# [1] = OD615 S. cerevisiae growth inhibition, permissive medium, pilot counter-assay, permissive growth control for S. cerevisiae lifespan shortening project (AID 705;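 active means growth inhibition above 25% in both replicates, a cutoff set 3 SD above the mean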); details: OD615, 24 h, at 10 µM, hits give high values
# Procedure, shortened: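 Test system: Saccharomyces cerevisiae strain carrying genetically modified DeaD replicative-lifespan system; buffer or medium: SC raffinose/galactose permissive medium; dosing: one dose 10 µM, DMSO 0.25% final; times: 24 h exposure, 30 °C; measured by: OD at 615 nm; read-out basis: growth inhibition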
# [2] = Restrictive medium S. cerevisiae growth inhibition, OD615, pilot screen of yeast lifespan reduction project, restrictive growth control (AID 706;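 active means growth inhibition above a set limit, 3 SD over mean compound inhibition, in both replicates, cut at about 43% in these data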;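 further: modified DeaD lifespan yeast strain shifted to restrictive glucose medium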); details: OD615, 48 h, at 10 µM, hits give high values
# Procedure, shortened: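 material = engineered S. cerevisiae DeaD strain | buffer or medium = glucose-based CSMM-D restrictive medium | dosing = one concentration, 10 µM final, 0.25% DMSO | schedule = 4 h pre-growth plus 48 h compound exposure, 30 °C | detection = OD615 absorbance reading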
# [3] = viability gain of MRP-1-high H69AR cells under doxorubicin, pilot screen, MRP-1 activator project, CellTiter-Glo, duplicate (AID 807); details: H69AR viability with doxorubicin, CellTiter-Glo luminescence; at 10 µM; hits give high values;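 further: compound pretreatment 18-22 h then 72 h combined with doxorubicin; 0% = doxorubicin alone and 100% = vehicle without doxorubicin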
# [4] = growth suppression of beta-catenin knockout HCT116, pilot screen, human colon tumor cells (AID 823;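 active means cell viability at or below a set limit in both duplicate runs, the limit being the all-compound median minus 4 SD, cut at about 23% in these data, passing the limit was not always enough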;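 further: 0% = wells killed by 20 µM Hyamine and 100% = untreated DMSO cell wells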); details: CellTiter-Glo, 60 h, at 10 µM, hits give low values
# [5] = growth suppression of PTEN-deleted HCT116, pilot screen, cell-based, HCT116 clonal line, CellTiter-Glo (AID 824;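 active means viability at or below 27.92% in each of two runs, the all-compound median minus 4 SD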;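 further: 0% = 20 µM Hyamine control and 100% = vehicle cell control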); details: 60 h, at 10 µM, hits give low values
# [6] = inhibitors of the yeast RAM network, pilot screen, dse1pr::URA3 reporter, 5-FOA selection (AID 869;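 active means inhibition over a set limit, the all-compound mean plus 3 SD, in both replicate runs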;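 further: 0% = DMSO wells with no growth and 100% = 10 µM 1-NA-PP1 with full growth; RAM network block rescues cells from 5-FOA so hits raise OD615 growth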); details: S. cerevisiae dse1pr::URA3 5-FOA growth, OD615, 2 d, at 10 µM, hits give high values
# [7] = RAM signaling pathway blockade in yeast – S. cerevisiae, Pdr1DBD-CYC8 efflux-inhibited sensitized strain, primary screen (AID 1298;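 active means RAM network inhibition above 8.4% in each of two replicates, 3 SD over the compound average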;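 further: 0% = DMSO untreated cells without growth and 100% = 10 µM 1-NA-PP1 full growth; higher means more yeast growth rescued from 5-FOA killing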); details: S. cerevisiae cbk1-as DSE1-URA3 strain, 5-FOA growth OD615, 2 d; at 50 µM; hits give high values
SMILES,growth inhibition [1],growth inhibition [2],viability increase [3],viability [4],viability [5],inhibition [6],RAM network inhibition [7]
C=Cn1ccnc1P(=S)(c1nccn1C=C)C1CCCCC1,0.2%,-2.3%,-1.76%,92.3%,93.1%,0.82%,3.48%
O/N=C/c1c[nH]c2ccccc12,4.87%,0.865%,-4.62%,99.9%,94.4%,2.54%,3.59%
O=C(CN1CC(c2ccccc2)CC1=O)Nc1ccc(F)cc1 (stereo not given),-15.6%,-4.88%,-3.89%,101%,99.2%,-0.44%,0.85%
Cc1cc(Br)ccc1N1C(=O)CC(=O)NC1=O,-12.1%,7.12%,-0.25%,93.4%,95.3%,0.535%,0.67%
O=C(c1ccc2c(c1)OCO2)N1CCC2(CC1)OCCO2,-5.96%,-4.21%,1.06%,102%,97.1%,0.85%,-1.11%
Cc1ccc2c(c1)C1CN(C)CCC1N2C(=O)c1ccco1 (stereo not given),-2.01%,-12.5%,-3.67%,85.4%,91.9%,1.32%,2.85%
CC1CCCCN1CC(=O)c1ccc2cc[nH]c2c1 (stereo not given),-4.76%,3.28%,-2.48%,98.1%,89.4%,1.31%,2.76%
O=c1c2ccccc2nc(-c2ccco2)n1-c1ccncc1,-1.4%,3.59%,0.16%,91.8%,97.2%,0.635%,-0.06%
CCC(=O)N1CC(=O)Nc2ccc(F)cc2C1c1ccccc1 (stereo not given),-9.43%,-11.4%,-1%,92.2%,90.9%,2.25%,3.64%
Cc1ccc2cccc(OC(=O)N(C)c3ccccc3)c2n1,-4.06%,-4.96%,-0.64%,95.5%,87.5%,1.67%,1.8%
CCCOC(=O)COc1cc(C)cc2oc(=O)c3c(c12)CCC3,-10.1%,-13.8%,1.68%,88%,86.1%,1.03%,4.39%
CCOC(=O)c1c(C)c(P(=S)(N2CCOCC2)N2CCOCC2)n(C)c1C,-22.4%,-3.18%,-3.92%,89.1%,87.1%,2.06%,2.36%
O=C(CN1CC(c2ccccc2)CC1=O)Nc1cccc(F)c1 (stereo not given),-10.1%,-5.42%,-4.37%,98.3%,96.5%,1.39%,4.67%
O/N=C1\CCC2CN(C3CCCCC3)CC2C1 (stereo not given),8.11%,-1.4%,-1.85%,109%,97.9%,0.775%,0.94%
Cc1ccc2occ(CN3CC4CC(C3)c3cccc(=O)n3C4)c(=O)c2c1 (stereo not given),-16.2%,-17.7%,-2.72%,98.5%,90.8%,1.96%,1.61%
OC12CCCCC1C(c1ccccc1)NCC2 (stereo not given),-3.8%,-17.1%,-2.28%,102%,102%,3.24%,3.17%
O=C(CN1CC(c2ccccc2)CC1=O)Nc1ccccc1 (stereo not given),-20.4%,-12.7%,-1.8%,106%,95.4%,1.06%,4.01%
c1cncc(C2CCCCN2Cc2ccc3c(c2)OCO3)c1 (stereo not given),-6.18%,-13%,-0.84%,95.2%,94.3%,2.12%,4.3%
Cn1c(O)c(C=Nc2ccc(Cl)cc2)c(=O)n(C)c1=O,-7.12%,-0.49%,-0.57%,96.2%,93.7%,0.685%,4.04%

SMILES,growth inhibition [1],growth inhibition [2],viability increase [3],viability [4],viability [5],inhibition [6],RAM network inhibition [7]
CCCCP(=O)(O)c1ccccc1,-5.46%,-11.7%,-0.51%,101%,95.4%,1.03%,3.03%
O=C(O)C1CSC(c2cccnc2)N1 (stereo not given),-3.98%,-8.32%,-1.05%,99.3%,106%,3.04%,2.35%
O=C(O)c1cc2ccccc2oc1=O,-21.9%,-5.03%,-0.27%,103%,99.6%,1.08%,1.06%
COP(=S)(OC)SCN1C(=O)c2ccccc2C1=O,14%,26.2%,-4.23%,94.2%,84.9%,1.48%,3.76%
CCCCCCOc1ccc(CN2CCN(CCO)CC2)cc1,-16.7%,2.46%,-6.03%,60.7%,75.5%,2%,-1.21%
O=C1CCCC2=C1C(c1cccnc1)Nc1ccccc1N2 (stereo not given),-12.3%,-2.74%,-1.06%,90.8%,99.2%,1.61%,4.54%
O=C(O)C1CN2CCC1CC2 (stereo not given),-6.59%,5.84%,-0.31%,96.2%,93.3%,0.99%,-0.77%
Cc1ccc2c(c1)C1CN(C)CCC1N2C(=O)Cn1nnc(-c2ccccc2F)n1 (stereo not given),6.06%,-9.18%,-5.58%,85.2%,83.8%,0.18%,3.31%
CC12CCC(=O)C=C1CCC1C2CCC2(C)C(O)CCC12 (stereo not given),5.38%,6.93%,-3.17%,89.5%,94%,0.475%,1.32%
COc1ccc2nc(NC(=O)CCc3nc(C4=CCN(C)CC4)no3)sc2c1,-7.66%,2.61%,-2.1%,79.2%,91.7%,2.04%,5.11%
Cn1c(O)c(C(=NCCN2CCCCC2)c2ccccc2Cl)c(=O)n(C)c1=O,-15%,-13.6%,-0.81%,87.3%,93.8%,-0.185%,0.48%
CCOC(=O)c1c(C)n(Cc2ccccc2)c2ccc(OCC(O)Cn3nc(C)nc3C)cc12 (stereo not given),-0.525%,19.9%,-0.16%,82.7%,88.3%,-0.42%,0.63%
OC12Oc3ccccc3C=C1N1CCC2CC1 (stereo not given),1.47%,-1.35%,0.26%,99.1%,96.8%,1.48%,0.26%
C=C(C)c1cccc(C(C)(C)NC(=O)NC2CN3CCC2CC3)c1 (stereo not given),-5.2%,2.09%,-1.24%,94.4%,93.9%,-0.575%,0.82%
CCCCCn1c(=O)c(C(=O)Nc2ccncc2)c(O)c2ccccc21,92.1% (active),100% (active),-8.28%,13.2% (active),9.96% (active),-0.43% [strain carries analog-sensitive mutant Cbk1 kinase],-1.36%
Nc1ccc(S(=O)(=O)N2CCCCC2c2cccnc2)cc1 (stereo not given),-3.15%,0.935%,-0.96%,103%,104%,0.625%,-0.2%
O=c1c2ccccc2nc(-c2ccco2)n1-c1ccccn1,-12.2%,-7.09%,-0.82%,107%,95.2%,1.16%,3.37%
c1ccc2c(CN3CCCCCCC3)c[nH]c2c1,-9.45%,0.115%,-6.65%,62.3%,67.8%,0.485%,5.27%
Cc1c(C(=O)N2CCC3(CC2)OCCO3)oc2ccc(S(=O)(=O)N3CCOCC3)cc12,-9.41%,-18.4%,-1.67%,,98.4%,1.09%,1.19%
